Published values collected from several papers.
Lines come from different studies, so protocols differ.
Target: Mitogen-activated protein kinase 3 (MAPK3, Homo sapiens, UniProt P27361)

For `Cc1nn(C)cc1-c1nc2c(N3CCN(Cc4ccc(Cl)cc4)CC3)c(Cl)cnc2[nH]1`, the remaining binding was 100% (binding; competition with immobilised ligand; 1 µM).
With `Cn1cc(-c2cc(F)cc(N3CCn4c(cc5c4CCCC5)C3=O)c2CO)cc(Nc2ccc(N3CCN(C4COC4)CC3)cn2)c1=O` the inhibition was 14% (enzyme activity; inhibitor; 0.1 µM).
`Nc1ncc(-c2nc(N3CCOCC3)nc(N3CCOCC3)n2)c(C(F)F)n1` gave a remaining binding of 89% (binding; competition with immobilised ligand; 10 µM).
`COc1cc(Nc2ncc(F)c(Nc3ccc4c(n3)NC(=O)C(C)(C)O4)n2)cc(OC)c1OC` has an inhibition of 0% (binding; competition with immobilised ligand; 10 µM).
With `O=c1[nH]c2ccccc2n1C1CCN(Cc2ccc(-c3[nH]c4cc5ncnc5cc4nc3-c3ccccc3)cc2)CC1` the remaining signal was 118% (cell-free assay; 0.5 µM).
With `N#CC1(c2ccccn2)CCN(Cc2cc(C(=O)O)c(=O)n3ccccc23)CC1` the remaining binding was 100% (cell-free assay; competition with immobilised ligand; 1 µM).
The remaining binding of `COc1ncccc1-c1cnn2ccc(N3CCN(C(=O)OC(C)C)CC3)nc12` is reported as 100% (binding; competition with immobilised ligand; 1 µM).
With `C[C@@H](O)[C@H](N)C(=O)N1CCC[C@H]1C(=O)N1CCC[C@H]1C(=O)N[C@H](C(N)=O)[C@@H](C)O` the inhibition was 3% (enzyme activity; inhibitor; 30 µM).
`CC(C)(C)c1cc(C=C(C#N)C#N)cc(Br)c1O` has a remaining activity of 105% (enzyme activity; inhibitor; 0.5 µM).
`Cn1cncc1[C@@](O)(COc1ccc(C#N)cc1-c1ccc(OC(F)(F)F)cc1)c1ccc(C#N)cc1` has a remaining binding of 83% (cell-free assay; competition with immobilised ligand; 1 µM).
`CN[C@@]1(c2ccccc2Cl)CCCCC1=O` has an inhibition of -4% (enzyme activity; inhibitor; 30 µM).
